Assay results from article PMC9116722 (Cancer chemotherapy and pharmacology, 2022).

Assay: Adverse events
Format: in vivo, human
Conditions: BRCAmut and BRCAwt combined
Procedure, shortened: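 Patients with germline BRCA-mutated cancers, or BRCA-wildtype TNBC or platinum-refractory ovarian cancer, took oral drug continuously twice daily in 28-day cycles. There were nine dose levels from 50 to 500 mg BID under 3+3 escalation, run separately per cohort after the first DLT. Toxicities were graded by CTCAE v4.0, with DLTs assessed during cycle 1.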

## C[C@]1(c2nc3c(C(N)=O)cccc3[nH]2)CCCN1 [veliparib]
  Abdominal pain, Any Grade: 6 (6) number of patients (%)
  Abdominal pain, Grade 1: 3 (3) number of patients (%)
  Abdominal pain, Grade 2: 1 (1) number of patients (%)
  Abdominal pain, Grade 3: 2 (2) number of patients (%)
  Abdominal pain, Grade 4: 0 (0) number of patients (%)
  Alkaline phosphatase increased, Any Grade: 6 (6) number of patients (%)
  Alkaline phosphatase increased, Grade 1: 3 (3) number of patients (%)
  Alkaline phosphatase increased, Grade 2: 2 (2) number of patients (%)
  Alkaline phosphatase increased, Grade 3: 1 (1) number of patients (%)
  Alkaline phosphatase increased, Grade 4: 0 (0) number of patients (%)
  Anemia, Any Grade: 31 (32) number of patients (%)
  Anemia, Grade 1: 19 (19) number of patients (%)
  Anemia, Grade 2: 10 (10) number of patients (%)
  Anemia, Grade 3: 1 (1) number of patients (%)
  Anemia, Grade 4: 1 (1) number of patients (%)
  Anorexia, Any Grade: 20 (20) number of patients (%)
  Anorexia, Grade 1: 17 (17) number of patients (%)
  Anorexia, Grade 2: 3 (3) number of patients (%)
  Anorexia, Grade 3: 0 (0) number of patients (%)
  Anorexia, Grade 4: 0 (0) number of patients (%)
  Any adverse event, Any Grade: 92 (94) number of patients (%)
  Any adverse event, Grade 1: 86 (88) number of patients (%)
  Any adverse event, Grade 2: 54 (55) number of patients (%)
  Any adverse event, Grade 4: 3 (3) number of patients (%)
  Aspartate aminotransferase increased, Any Grade: 9 (9) number of patients (%)
  Aspartate aminotransferase increased, Grade 1: 8 (8) number of patients (%)
  Aspartate aminotransferase increased, Grade 2: 0 (0) number of patients (%)
  Aspartate aminotransferase increased, Grade 3: 1 (1) number of patients (%)
  Aspartate aminotransferase increased, Grade 4: 0 (0) number of patients (%)
  Constipation, Any Grade: 9 (9) number of patients (%)
  Constipation, Grade 1: 8 (8) number of patients (%)
  Constipation, Grade 2: 1 (1) number of patients (%)
  Constipation, Grade 3: 0 (0) number of patients (%)
  Constipation, Grade 4: 0 (0) number of patients (%)
  Diarrhea, Any Grade: 19 (19) number of patients (%)
  Diarrhea, Grade 1: 16 (16) number of patients (%)
  Diarrhea, Grade 2: 3 (3) number of patients (%)
  Diarrhea, Grade 3: 0 (0) number of patients (%)
  Diarrhea, Grade 4: 0 (0) number of patients (%)
  Dizziness, Any Grade: 9 (9) number of patients (%)
  Dizziness, Grade 1: 8 (8) number of patients (%)
  Dizziness, Grade 2: 1 (1) number of patients (%)
  Dizziness, Grade 3: 0 (0) number of patients (%)
  Dizziness, Grade 4: 0 (0) number of patients (%)
  Dry mouth, Any Grade: 8 (8) number of patients (%)
  Dry mouth, Grade 1: 8 (8) number of patients (%)
  Dry mouth, Grade 2: 0 (0) number of patients (%)
  Dry mouth, Grade 3: 0 (0) number of patients (%)
  Dry mouth, Grade 4: 0 (0) number of patients (%)
  Dysgeusia, Any Grade: 16 (16) number of patients (%)
  Dysgeusia, Grade 1: 16 (16) number of patients (%)
  Dysgeusia, Grade 2: 0 (0) number of patients (%)
  Dysgeusia, Grade 3: 0 (0) number of patients (%)
  Dysgeusia, Grade 4: 0 (0) number of patients (%)
  Dyspepsia, Any Grade: 6 (6) number of patients (%)
  Dyspepsia, Grade 1: 6 (6) number of patients (%)
  Dyspepsia, Grade 2: 0 (0) number of patients (%)
  Dyspepsia, Grade 3: 0 (0) number of patients (%)
  Dyspepsia, Grade 4: 0 (0) number of patients (%)
  Dyspnea, Any Grade: 5 (5) number of patients (%)
  Dyspnea, Grade 1: 2 (2) number of patients (%)
  Dyspnea, Grade 2: 1 (1) number of patients (%)
  Dyspnea, Grade 3: 1 (1) number of patients (%)
  Dyspnea, Grade 4: 1 (1) number of patients (%)
  Fatigue, Any Grade: 44 (45) number of patients (%)
  Fatigue, Grade 1: 33 (34) number of patients (%)
  Fatigue, Grade 2: 9 (9) number of patients (%)
  Fatigue, Grade 3: 2 (2) number of patients (%)
  Fatigue, Grade 4: 0 (0) number of patients (%)
  Headache, Any Grade: 9 (9) number of patients (%)
  Headache, Grade 1: 7 (7) number of patients (%)
  Headache, Grade 2: 1 (1) number of patients (%)
  Headache, Grade 3: 1 (1) number of patients (%)
  Headache, Grade 4: 0 (0) number of patients (%)
  Hyperglycemia, Any Grade: 10 (10) number of patients (%)
  Hyperglycemia, Grade 1: 9 (9) number of patients (%)
  Hyperglycemia, Grade 2: 1 (1) number of patients (%)
  Hyperglycemia, Grade 3: 0 (0) number of patients (%)
  Hyperglycemia, Grade 4: 0 (0) number of patients (%)
  Hyponatremia, Any Grade: 7 (7) number of patients (%)
  Hyponatremia, Grade 1: 7 (7) number of patients (%)
  Hyponatremia, Grade 2: 0 (0) number of patients (%)
  Hyponatremia, Grade 3: 0 (0) number of patients (%)
  Hyponatremia, Grade 4: 0 (0) number of patients (%)
  Hypophosphatemia, Any Grade: 8 (8) number of patients (%)
  Hypophosphatemia, Grade 1: 2 (2) number of patients (%)
